Measurements taken from ChEMBL document CHEMBL1177808, “Benzofuran-substituted urea derivatives as novel P2Y(1) receptor antagonists” (Bioorg Med Chem Lett, 2010).

Assays:
Platelet [1] = assay: Inhibition of ADP-mediated alpha granule release in human platelet assessed as inhibition of P-selectin expression at 10 uM by flow cytometry; type: functional
Method in brief: (§1)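 Human PRP from drug-free volunteers (EDTA 10 mM, 300g 4 min), diluted 1:50 in Hepes-modified Tyrode's buffer pH 7.4. Compound or DMSO added, then immediately ADP 300 nM for 5 min. PE-anti-CD62P for 15 min, fixed 30 min in 2% paraformaldehyde, P-selectin read by flow cytometry.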

P2Y purinoceptor 1 [2] = target: T1, P2Y purinoceptor 1 (Homo sapiens, UniProt P47900); assay: Displacement of [33P]2-MeS-ADP from human P2Y1 receptor expressed in human U2OS cells at 10 uM by scintillation counting; type: cell-based
Method in brief: (§2)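 Membranes from BacMam-transduced U2OS cells expressing human P2Y1, 0.5 µg prebound to 0.5 mg WGA-SPA beads. Radioligand 150 pM [33P]-2-MeS-ADP in 15 mM Hepes, 145 mM NaCl, 0.1 mM MgCl2, 5 mM EDTA, 5 mM KCl, with test compound dilutions or DMSO. Incubated 1 h at room temperature, centrifuged at 2000g, SPA counts read. At least three determinations.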

P2Y purinoceptor 1 [3] = target: T1, P2Y purinoceptor 1; assay: Antagonist activity at P2Y1 expressed in HEK293 cells by FLIPR assay; type: functional, cell-based
Method in brief: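 HEK-293 MSRII cells (endogenous P2Y1) grown in DMEM/F12 with 10% FBS, plated 20,000/well, cultured 48 h. Loaded with calcium 3 dye in HBSS pH 7.4 plus 2.5 mM probenecid, 1 h, 37 °C. Calcium flux read on FLIPR; IC50 from non-linear regression; at least three determinations.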

P2Y purinoceptor 1 [4] = target: T1, P2Y purinoceptor 1; assay: Displacement of [33P]2-MeS-ADP from human P2Y1 receptor expressed in human U2OS cells by scintillation counting; type: cell-based; method in brief: as §2
Platelet [5] = assay: Inhibition of ADP-mediated alpha granule release in human platelet assessed as inhibition of P-selectin expression by flow cytometry; type: functional, cell-based; method in brief: as §1

T1 sequence (P47900 whole entry): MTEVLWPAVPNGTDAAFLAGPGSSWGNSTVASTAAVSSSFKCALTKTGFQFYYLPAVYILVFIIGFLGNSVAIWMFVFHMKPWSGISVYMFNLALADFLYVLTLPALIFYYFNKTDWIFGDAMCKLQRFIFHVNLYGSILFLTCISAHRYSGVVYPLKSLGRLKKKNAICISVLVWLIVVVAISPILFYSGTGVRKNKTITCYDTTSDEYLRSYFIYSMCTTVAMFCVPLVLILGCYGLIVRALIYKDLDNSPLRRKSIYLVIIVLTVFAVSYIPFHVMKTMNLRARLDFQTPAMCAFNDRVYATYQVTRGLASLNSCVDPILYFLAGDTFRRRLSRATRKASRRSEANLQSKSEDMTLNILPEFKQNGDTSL

| Structure (SMILES) | inhibition (P2Y purinoceptor 1 [2]) | IC50 (P2Y purinoceptor 1 [3]) | Ki (P2Y purinoceptor 1 [4]) | IC50 (Platelet [5]) | inhibition at 10 µM (Platelet [1]) |
| --- | --- | --- | --- | --- | --- |
| Cc1ccc(NC(=O)Nc2cccc3cc(-c4ccccc4C(C)C)oc23)cc1C(F)(F)F | 69% | 1600 nM |  |  | 79% |
| CC(C)c1ccccc1-c1cc2cccc(NC(=O)Nc3cccc(C(F)(F)F)c3)c2o1 | 60% | 5000 nM |  |  |  |
| O=C(Nc1ccc(OC(F)(F)F)cc1)Nc1cccc2cc(-c3cccc(C(F)(F)F)c3)oc12 |  | > 25000 nM |  |  |  |
| CC(C)(C)c1ccccc1-c1cc2cccc(NC(=O)Nc3ccc(OC(F)(F)F)cc3)c2o1 |  | 4000 nM | 400 nM |  |  |
| O=C(Nc1ccc(OC(F)(F)F)cc1)Nc1cccc2cc(-c3ccccc3Cl)oc12 |  | > 25000 nM |  |  |  |
| CC(C)Oc1ccccc1-c1cc2cccc(NC(=O)Nc3ccc(OC(F)(F)F)cc3)c2o1 |  | > 25000 nM |  |  |  |
| O=C(Nc1ccc(OC(F)(F)F)cc1)Nc1cccc2cc(-c3ccccc3C(F)(F)F)oc12 |  | 6300 nM | 2500 nM |  |  |

Now from value to molecule, other results behind:

| inhibition (P2Y purinoceptor 1 [2]) | IC50 (P2Y purinoceptor 1 [3]) | Ki (P2Y purinoceptor 1 [4]) | IC50 (Platelet [5]) | Structure (SMILES) | inhibition at 10 µM (Platelet [1]) |
| --- | --- | --- | --- | --- | --- |
|  | 15800 nM |  |  | CC(C)c1ccccc1-c1cc2cccc(NC(=O)Nc3ccc(N(C)C)cc3)c2o1 |  |
|  | 4000 nM | 600 nM |  | CC(C)c1ccccc1-c1cc2cccc(NC(=O)Nc3ccc(OC(F)(F)F)cc3)c2o1 | 49% |
|  | 2000 nM | 640 nM |  | CCCCOc1ccc(NC(=O)Nc2cccc3cc(-c4ccccc4C(C)C)oc23)cc1 |  |
|  | 630 nM | 140 nM |  | CCCCCc1ccc(NC(=O)Nc2cccc3cc(-c4ccccc4C(C)C)oc23)cc1 |  |
|  | 2000 nM | 760 nM |  | CC(C)c1ccccc1-c1cc2cccc(NC(=O)Nc3ccc(Cl)cc3)c2o1 |  |
| 72% | 1300 nM |  | 300 nM | CC(C)c1ccccc1-c1cc2cccc(NC(=O)Nc3ccc(C(C)(C)C)cc3)c2o1 | 100% |
